Like-named read-outs stand apart in the source and are kept apart here. Blank lines part the entries; values can stand above or below the compound they belong to.
What was measured:
[1] = biological target: T1, XO (isolated from bovine milk) (Bos taurus, UniProt P80457); assay: XO inhibition assay; assay type: biochemical
[2] = biological target: T1, XO (isolated from bovine milk); assay: Enzyme kinetic studies; assay type: biochemical
Summary of the method: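 Bovine milk XO. Reversibility: xanthine held at 0.25 mM, XO varied 0.03–0.15 U mL−1 (five levels), test compound at 0, 10, 20 and 30 μM, velocity plotted against [XO]. Inhibition type: XO 0.025 U mL−1, xanthine 0.0625–0.1875 mM, same compound levels. Lineweaver–Burk double-reciprocal analysis, with linear secondary replots of slope and Y-intercept against [compound].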

[3] = biological target: T1, XO (isolated from bovine milk); assay: Fluorescence titrations; assay type: binding; details: for Kd: binding constant K
Summary of the method: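 Intrinsic fluorescence of bovine milk XO (0.16 U mL−1) titrated with test compound at 0–26.7 μM, at 298, 304 and 310 K. Excitation 280 nm, emission 300–500 nm, slit 5.0 nm. Mixtures equilibrated 30 min before reading. Compound-only control at each concentration; PBS blank for background correction. Final DMSO below 1%.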

[4] = biological target: T1, XO (isolated from bovine milk); assay: Fourier translation infrared spectroscopy, secondary structure of XO; details: XO 0.5 U mL^−1 with AUR
Summary of the method: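 FT-IR of bovine milk XO (0.5 U mL−1), alone and with test compound (200 μM), at room temperature. Spectra collected over 1800–1400 cm−1 at 4 cm−1 resolution, 128 scans co-added, background subtracted. Secondary-structure fractions quantified by split-peak fitting of the amide I band (1600–1700 cm−1).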

XO = details: cited from earlier work
[5] = 298, 304 and 310 K (taken as constant)

T1 sequence (P80457 whole entry): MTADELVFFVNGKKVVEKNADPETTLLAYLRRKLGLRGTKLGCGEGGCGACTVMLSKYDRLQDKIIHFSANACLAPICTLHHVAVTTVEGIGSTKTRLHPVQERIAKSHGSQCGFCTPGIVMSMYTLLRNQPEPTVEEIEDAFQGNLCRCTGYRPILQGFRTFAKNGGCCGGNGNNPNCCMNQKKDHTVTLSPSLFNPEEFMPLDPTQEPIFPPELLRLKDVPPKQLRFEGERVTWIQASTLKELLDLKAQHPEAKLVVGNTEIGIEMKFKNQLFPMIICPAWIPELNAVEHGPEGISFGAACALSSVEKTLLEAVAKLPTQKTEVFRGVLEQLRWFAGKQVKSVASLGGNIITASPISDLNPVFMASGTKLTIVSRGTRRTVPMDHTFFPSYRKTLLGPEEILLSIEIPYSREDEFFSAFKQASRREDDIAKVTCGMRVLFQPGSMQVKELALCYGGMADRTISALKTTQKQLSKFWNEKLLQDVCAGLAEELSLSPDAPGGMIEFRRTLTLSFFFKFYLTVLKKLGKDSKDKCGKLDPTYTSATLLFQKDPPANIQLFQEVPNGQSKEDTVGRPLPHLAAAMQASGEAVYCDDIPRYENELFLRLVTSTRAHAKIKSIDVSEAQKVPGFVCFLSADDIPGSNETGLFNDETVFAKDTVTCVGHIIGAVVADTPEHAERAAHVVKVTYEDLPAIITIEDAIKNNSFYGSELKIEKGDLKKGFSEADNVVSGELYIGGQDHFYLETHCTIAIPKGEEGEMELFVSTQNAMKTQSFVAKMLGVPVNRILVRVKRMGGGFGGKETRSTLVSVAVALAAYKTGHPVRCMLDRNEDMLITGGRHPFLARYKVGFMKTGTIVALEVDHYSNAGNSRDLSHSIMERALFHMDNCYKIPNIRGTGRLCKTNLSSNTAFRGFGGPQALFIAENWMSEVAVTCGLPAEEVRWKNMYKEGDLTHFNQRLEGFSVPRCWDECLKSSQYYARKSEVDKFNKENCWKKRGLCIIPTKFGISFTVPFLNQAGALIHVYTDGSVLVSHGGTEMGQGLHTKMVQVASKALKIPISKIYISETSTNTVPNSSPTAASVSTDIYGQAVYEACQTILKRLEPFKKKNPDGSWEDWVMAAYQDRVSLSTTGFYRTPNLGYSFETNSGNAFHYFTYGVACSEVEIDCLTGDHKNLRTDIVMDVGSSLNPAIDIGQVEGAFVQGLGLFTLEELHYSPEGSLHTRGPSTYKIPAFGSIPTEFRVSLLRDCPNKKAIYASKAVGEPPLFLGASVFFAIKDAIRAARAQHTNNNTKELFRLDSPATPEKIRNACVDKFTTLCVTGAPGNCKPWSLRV

IC50 [1]: 7.62 ± 0.401 µM | Ki [2]: 1.8 µM | ratio (α) of Kis to Ki [2]: 0.31 | uncompetitive inhibition constant (Kis) ([2]; binding to XO–xanthine complex): 0.56 µM | inhibition reversibility ([2]; plots of v vs [XO], AUR 0–30 μM, xanthine 0.25 mM): reversible | fluorescence quenching mechanism [3]: static quenching process | ΔH [3, 5]: 3.1 kcal/mol | ΔS [3, 5]: 121.95 J mol^−1 K^−1 | lg K ([3]; 298 K): 4.096 | number of binding sites n ([3]; 298 K): 0.977 | quenching constant Ksv ([3]; 298 K): 16190 L/mol | lg K ([3]; 304 K): 4.155 | number of binding sites n ([3]; 304 K): 0.993 | quenching constant Ksv ([3]; 304 K): 15450 L/mol | ΔG ([3]; 304 K): -8.858 kcal/mol | lg K ([3]; 310 K): 4.184 | number of binding sites n ([3]; 310 K): 1.006 | quenching constant Ksv ([3]; 310 K): 14370 L/mol | ΔG ([3]; 310 K): -9.032 kcal/mol | Kd ([3]; 298 K): 80.2 µM | Kd ([3]; 304 K): 70 µM | Kd ([3]; 310 K): 65.4 µM | β-Sheet content of XO ([4]; free XO 17.50): 12.07% | β-Turn content of XO ([4]; free XO 40.37): 23.31% | α-Helix and random structure content of XO ([4]; free XO 42.13): 64.62%
SMILES: O=C1/C(=C/c2ccc(O)c(O)c2)Oc2cc(O)cc(O)c21 [AUR, Aureusidin]
inhibition type ([2]; Lineweaver–Burk plot, XO 0.025 U mL^−1, AUR 0–30 μM): mixed-type (competitive and noncompetitive)

SMILES: O=c1c(O)c(-c2ccc(O)c(O)c2)oc2cc(O)cc(O)c12 [Quercetin, quercetin]
inhibition type (XO): mixed-type | IC50 (XO; ref 18 (Zhang et al.)): 2.74 ± 0.04 µM

SMILES: O=C1/C(=C/c2ccc(O)c(O)c2)Oc2cc(O)ccc21 [sulfuretin]
IC50 (XO; ref 24 (Muzychka et al.)): 3.1 ± 0.38 µM
